According to ChEMBL document CHEMBL3407386, “Design, synthesis, and biological evaluation of tetrazole analogs of Cl-amidine as protein arginine deiminase inhibitors” (J Med Chem, 2015):
pEC50: −log10 of the molar value. Activity calls are given as the source filed them. The calls are words filed in the database; no cut-off is given here.

How the values were obtained:
U2OS [1] = test: Antiproliferative activity against human U2OS cells expressing PAD4 assessed as cell viability at 20 uM after 72 hrs by XTT assay; format: functional
Method in brief: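 U2OS cells were treated the next day at 20 μM final for 72 h, with DMSO and Triton X-100 as controls. Viability was read by XTT absorbance at 475 nm.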

[2] = molecular target: Protein-arginine deiminase type-4 (Homo sapiens) (UniProt Q9UM07); test: Inhibition of PAD4 (unknown origin) using N-alpha-benzoyl-L-arginine ethyl ester as substrate assessed as citrulline production after 15 mins by COLDER assay
[3] = molecular target: T1, Protein-arginine deiminase type-1 (Homo sapiens) (UniProt Q9ULC6); test: Ratio of Kinact to Ki for PAD1 (unknown origin) using N-alpha-benzoyl-L-arginine ethyl ester as substrate assessed as citrulline production after 15 mins by COLDER assay
T1 sequence (whole entry): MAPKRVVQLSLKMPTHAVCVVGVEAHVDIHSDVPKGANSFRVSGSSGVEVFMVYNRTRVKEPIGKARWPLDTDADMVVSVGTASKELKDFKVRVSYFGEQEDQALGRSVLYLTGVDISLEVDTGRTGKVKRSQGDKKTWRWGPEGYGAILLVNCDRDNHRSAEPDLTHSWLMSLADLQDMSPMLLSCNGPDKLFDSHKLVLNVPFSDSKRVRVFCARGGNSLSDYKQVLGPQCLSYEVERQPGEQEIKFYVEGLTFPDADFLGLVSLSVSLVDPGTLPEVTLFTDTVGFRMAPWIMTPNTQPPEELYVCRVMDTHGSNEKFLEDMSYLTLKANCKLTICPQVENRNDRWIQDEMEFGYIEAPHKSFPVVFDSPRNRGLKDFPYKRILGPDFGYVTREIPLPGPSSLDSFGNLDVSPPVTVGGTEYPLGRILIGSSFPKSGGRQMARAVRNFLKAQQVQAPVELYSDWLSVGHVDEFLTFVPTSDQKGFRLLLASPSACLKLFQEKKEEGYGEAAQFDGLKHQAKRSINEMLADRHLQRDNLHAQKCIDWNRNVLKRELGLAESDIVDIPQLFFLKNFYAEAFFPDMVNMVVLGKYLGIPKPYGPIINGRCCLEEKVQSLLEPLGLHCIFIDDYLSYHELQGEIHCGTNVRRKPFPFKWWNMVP

[4] = molecular target: Protein-arginine deiminase type-4 (Homo sapiens) (UniProt Q9UM07); test: Ratio of Kinact to Ki for PAD4 (unknown origin) using N-alpha-benzoyl-L-arginine ethyl ester as substrate assessed as citrulline production after 15 mins by COLDER assay
Homo sapiens [5] = organism: Homo sapiens; test: Selectivity ratio for PAD1 (unknown origin) over PAD2 (unknown origin)
Homo sapiens [6] = organism: Homo sapiens; test: Selectivity ratio for PAD1 (unknown origin) over PAD3 (unknown origin)
U2OS [7] = test: Antiproliferative activity against human U2OS cells expressing PAD4 assessed as cell viability after 72 hrs by XTT assay; format: functional, cell-based
Method in brief: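 U2OS human osteosarcoma cells were plated and treated the next day with an eight-point concentration series for 72 h. Viability was read by XTT at 475 nm. EC50 was fitted to a dose–response equation with range (uninhibited minus background) and slope factor.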

Liver = test: Metabolic stability in mouse liver microsomes; format: ADME
[8] = molecular target: Protein-arginine deiminase type-2 (Homo sapiens) (UniProt Q9Y2J8); test: Inhibition of PAD2 (unknown origin) using N-alpha-benzoyl-L-arginine ethyl ester as substrate assessed as citrulline production after 15 mins by COLDER assay
[9] = molecular target: Protein-arginine deiminase type-4 (Mus musculus) (UniProt Q9Z183); test: Inhibition of PAD4 in C57BL/6 mouse bone marrow neutrophils assessed as inhibition of PMA-stimulated neutrophil extracellular trap formation at […] preincubated for 30 mins followed by PMA stimulation measured after 3 to 4 hrs by […]
Method in brief: (§1)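 C57BL/6 bone-marrow neutrophils were isolated on a Percoll gradient (69–78% interface, >95% Ly-6G+) and seeded at 1.5 × 10^5 on poly-L-lysine coverslips. They were pretreated for 30 min in Locke's solution, then given 100 nM PMA for 3–4 h, PFA-fixed, and stained with Hoechst and anti-myeloperoxidase. NETs (decondensed MPO+ nuclei) were counted blind over ≥5 fields as % of total cells.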

[10] = Cytotoxicity against human neutrophils assessed as cell viability after 4 hrs by XTT assay; format: cell-based; conditions: Neutrophil
Method in brief: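 Freshly isolated human neutrophils in RPMI 1640 with 10% FBS were seeded at 40 000 cells/well on poly-L-lysine and allowed to adhere for 1 h. They were exposed to compound at 1–500 μM for 4 h, and viability was read by XTT.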

[11] = molecular target: Protein-arginine deiminase type-4 (Mus musculus) (UniProt Q9Z183); test: Inhibition of PAD4 in C57BL/6 mouse bone marrow neutrophils assessed as inhibition of PMA-stimulated neutrophil extracellular trap formation at 2 to 200 uM preincubated for 30 mins followed by PMA stimulation measured after 3 to 4 hrs by […]; method in brief: as §1
[12] = molecular target: T1, Protein-arginine deiminase type-1 (Homo sapiens); test: Inhibition of PAD1 (unknown origin) using N-alpha-benzoyl-L-arginine ethyl ester as substrate assessed as citrulline production after 15 mins by COLDER assay

Chain of Protein-arginine deiminase type-4 (Homo sapiens) (Q9UM07 whole entry): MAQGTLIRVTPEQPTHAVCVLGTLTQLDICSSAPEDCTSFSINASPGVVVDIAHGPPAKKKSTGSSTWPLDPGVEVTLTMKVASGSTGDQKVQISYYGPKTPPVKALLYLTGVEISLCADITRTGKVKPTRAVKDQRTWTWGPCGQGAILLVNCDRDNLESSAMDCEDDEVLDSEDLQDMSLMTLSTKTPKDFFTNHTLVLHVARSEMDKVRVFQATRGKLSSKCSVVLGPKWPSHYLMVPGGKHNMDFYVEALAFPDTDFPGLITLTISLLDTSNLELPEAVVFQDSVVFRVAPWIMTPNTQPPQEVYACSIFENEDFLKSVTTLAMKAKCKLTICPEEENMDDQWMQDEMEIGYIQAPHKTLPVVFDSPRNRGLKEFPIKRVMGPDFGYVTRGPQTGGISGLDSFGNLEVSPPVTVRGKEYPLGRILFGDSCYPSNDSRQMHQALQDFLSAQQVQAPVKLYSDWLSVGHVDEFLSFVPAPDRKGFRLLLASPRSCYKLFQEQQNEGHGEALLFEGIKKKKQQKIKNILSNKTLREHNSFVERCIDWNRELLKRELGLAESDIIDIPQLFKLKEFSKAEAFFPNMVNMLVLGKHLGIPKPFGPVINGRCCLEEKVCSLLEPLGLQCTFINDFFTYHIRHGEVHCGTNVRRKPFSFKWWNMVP
Chain of Protein-arginine deiminase type-4 (Mus musculus) (Q9Z183 whole entry): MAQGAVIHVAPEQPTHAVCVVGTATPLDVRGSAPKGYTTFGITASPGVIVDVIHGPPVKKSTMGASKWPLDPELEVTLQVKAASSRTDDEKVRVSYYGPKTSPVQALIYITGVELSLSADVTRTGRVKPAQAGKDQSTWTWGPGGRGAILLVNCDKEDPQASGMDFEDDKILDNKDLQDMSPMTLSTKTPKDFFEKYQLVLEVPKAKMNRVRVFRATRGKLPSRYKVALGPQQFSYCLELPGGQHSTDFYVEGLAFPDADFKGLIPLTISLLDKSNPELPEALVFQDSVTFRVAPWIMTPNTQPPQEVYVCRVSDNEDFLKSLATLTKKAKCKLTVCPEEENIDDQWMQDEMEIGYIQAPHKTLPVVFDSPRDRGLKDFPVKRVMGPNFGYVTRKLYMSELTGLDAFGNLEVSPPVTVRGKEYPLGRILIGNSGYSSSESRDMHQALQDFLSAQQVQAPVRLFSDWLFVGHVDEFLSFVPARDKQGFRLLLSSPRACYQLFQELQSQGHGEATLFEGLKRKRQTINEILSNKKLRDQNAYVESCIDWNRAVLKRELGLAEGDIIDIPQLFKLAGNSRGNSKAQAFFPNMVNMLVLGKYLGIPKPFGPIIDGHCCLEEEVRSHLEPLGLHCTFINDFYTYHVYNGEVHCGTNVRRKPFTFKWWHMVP
Chain of Protein-arginine deiminase type-2 (Homo sapiens) (Q9Y2J8 whole entry): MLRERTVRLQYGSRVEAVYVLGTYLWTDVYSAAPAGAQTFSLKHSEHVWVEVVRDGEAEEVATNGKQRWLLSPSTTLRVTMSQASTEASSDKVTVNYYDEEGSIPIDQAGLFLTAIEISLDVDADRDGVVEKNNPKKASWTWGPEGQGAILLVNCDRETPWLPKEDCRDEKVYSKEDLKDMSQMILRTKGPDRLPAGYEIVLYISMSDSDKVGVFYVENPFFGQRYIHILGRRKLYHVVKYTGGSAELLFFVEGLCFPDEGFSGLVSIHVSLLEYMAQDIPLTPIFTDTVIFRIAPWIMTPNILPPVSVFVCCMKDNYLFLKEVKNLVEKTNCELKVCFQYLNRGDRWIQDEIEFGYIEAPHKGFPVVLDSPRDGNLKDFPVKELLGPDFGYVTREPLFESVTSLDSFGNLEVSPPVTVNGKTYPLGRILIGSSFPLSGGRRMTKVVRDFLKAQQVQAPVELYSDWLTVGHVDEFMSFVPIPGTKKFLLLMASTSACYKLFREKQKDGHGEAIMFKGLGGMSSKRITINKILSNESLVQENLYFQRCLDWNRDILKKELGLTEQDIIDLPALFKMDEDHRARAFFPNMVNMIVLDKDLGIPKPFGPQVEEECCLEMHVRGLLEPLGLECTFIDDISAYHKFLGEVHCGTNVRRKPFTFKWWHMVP

## N=C(CCl)NCCC[C@H](NC(=O)c1ccc(-c2ccccc2)cc1)c1nn[nH]n1
U2OS [1]
  Activity: inactive

## N=C(CF)NCCC[C@H](NC(=O)c1ccc(-c2ccccc2)cc1)c1nn[nH]n1
[2]
  inhibition: inactive
U2OS [1]
  Activity: inactive

## N=C(CCl)NCCC[C@H](NC(=O)c1ccccc1C(=O)O)c1nn[nH]n1
[3]
  Ratio: 82000 M⁻¹ min⁻¹
[4]
  Ratio: 159000 M⁻¹ min⁻¹
Homo sapiens [5]
  Selectivity ratio: 15
Homo sapiens [6]
  Selectivity ratio: 15
U2OS [1]
  Activity: inactive

## CC(C)(C)n1nnc([C@H](CCCNC(=N)CF)NC(=O)c2ccc(-c3ccccc3)cc2)n1
[2]
  inhibition: inactive
U2OS [7]
  pEC50: 4.35
Liver
  Stability: Stable
U2OS [1]; read-out: Activity
  viability at 20 µM: > 50%

## CC(C)(C)n1nnc([C@H](CCCNC(=N)CF)NC(=O)c2ccccc2C(=O)O)n1
[2]
  inhibition: inactive
[8]
  inhibition: Active
Liver
  Stability: Stable
U2OS [1]
  Activity: inactive

## CC(C)(C)n1nnc([C@H](CCCNC(=N)CCl)NC(=O)c2ccccc2C(=O)O)n1
Liver
  Stability: Stable
[9]
  inhibition: Active
[10]
  pEC50: 3.01
U2OS [1]
  Activity: inactive

## CC(C)(C)n1nnc([C@H](CCCNC(=N)CF)NC(=O)c2ccccc2)n1
[2]
  inhibition: inactive
U2OS [1]
  Activity: inactive

## N=C(CF)NCCC[C@H](NC(=O)c1ccccc1)C(N)=O
[2]
  inhibition: inactive

## N=C(CCl)NCCC[C@H](NC(=O)c1ccccc1)c1nn[nH]n1
U2OS [1]
  Activity: inactive

## N=C(CCl)NCCC[C@H](NC(=O)c1ccccc1)C(N)=O
[11]
  inhibition: Active

## N=C(CF)NCCC[C@H](NC(=O)c1ccccc1)c1nn[nH]n1
[2]
  inhibition: inactive
U2OS [1]
  Activity: inactive

## N=C(CF)NCCC[C@H](NC(=O)c1ccccc1C(=O)O)c1nn[nH]n1
Homo sapiens [5]
  Selectivity ratio: 20
Homo sapiens [6]
  Selectivity ratio: 20
[12]
  inhibition: Active
[2]
  inhibition: inactive
Liver
  Stability: Stable
U2OS [1]
  Activity: inactive

## CC(C)(C)n1nnc([C@H](CCCNC(=N)CCl)NC(=O)c2ccccc2)n1
U2OS [1]
  Activity: inactive

## CC(C)(C)n1nnc([C@H](CCCNC(=N)CCl)NC(=O)c2ccc(-c3ccccc3)cc2)n1
[2]
  inhibition: inactive
U2OS [7]
  pEC50: 5.00
[10]
  pEC50: 4.51
